Assay outcomes from PubChem.
Rad51 HR inh = Rad51 (human) homologous recombination inhibition; Q06609; hRad51 DNA strand exchange, fluorescence dequenching; inhibition, % at 10 µM; actives 0.085% (n = 200,000); AID 1385;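 active = inhibition above 40% at the single screening dose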;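 note: 0% = DMSO control wells and 100% = blanks with heterologous ssDNA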
Target sequence (Q06609 whole entry, looked up): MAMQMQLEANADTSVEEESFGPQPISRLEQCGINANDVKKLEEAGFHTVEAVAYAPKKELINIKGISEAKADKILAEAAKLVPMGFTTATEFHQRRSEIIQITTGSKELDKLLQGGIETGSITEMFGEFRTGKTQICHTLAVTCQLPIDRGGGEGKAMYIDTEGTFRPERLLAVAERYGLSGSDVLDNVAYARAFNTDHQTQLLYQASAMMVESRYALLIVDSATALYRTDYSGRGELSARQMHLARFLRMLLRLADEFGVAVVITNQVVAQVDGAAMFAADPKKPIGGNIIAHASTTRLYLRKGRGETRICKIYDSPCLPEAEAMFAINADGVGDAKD
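Test system: preformed human Rad51 ssDNA filaments; also added: Donor/quencher-labelled 47-bp dsDNA substrate; doses: 10 µM final, single point; times: 37 °C 15-min filament assembly, 30-min compound preincubation, 15-min exchange; detection: FRET fluorescence dequenching, excitation 485 nm, emission 520 nm; read-out basis: Fluorescence-based percent inhibition, control- and blank-normalised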
PMI act hi M6P = activators of human phosphomannose isomerase at near-saturating mannose 6-phosphate; coupled PMI enzyme assay, resazurin fluorescence, 20 min; hits give high values; 1 = untreated enzyme, 0 = substrate-free blank; activation factor at 20 µM; actives 0.34% (n = 190,000); AID 1216;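 active = activation factor of 2 or more at 20 µM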
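Material: human phosphomannose isomerase with PGI, G6PDH, diaphorase coupling enzymes. Quantity: 15 ng/mL PMI. Medium: HEPES pH 7.4 buffer with MgCl2 and Tween-20. Reagent: Near-saturating mannose-6-phosphate, 1.0 mM. Compound: 20 µM single dose. Times: enzyme reaction with compound 20 min at room temperature. Detection: resorufin fluorescence at Ex 544/Em 590 nm.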
Calpain2 inh = blocks pig calpain II enzyme activity; purified calpain II, fluorogenic peptide substrate, 30 min; inhibition, % at 16 µM; actives 0.37% (n = 220,000);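 active = inhibition above about 50%, limit read from the data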
Efa HMGR inh = blocks class II HMG-CoA reductase of Enterococcus faecalis; purified E. faecalis HMGR, NADPH absorbance 340 nm kinetic; actives 0.41% (n = 190,000); inhibition, % at 10 µM;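 active = inhibition above a set limit, the median over all tested compounds plus 3 SD, cut at about 9.5% in these data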;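 note: enzyme runs in reverse so mevalonate oxidation gives rising NADPH absorbance; 0% = complete reaction with DMSO and 100% = background rate lacking mevalonate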
PMI activator = activators of human phosphomannose isomerase; actives 0.005% (n = 190,000); P34949; purified human PMI, coupled resazurin fluorescence, 20 min; hits give high values; 1 = vehicle control, 0 substrate-free wells; activation factor at 20 µM; AID 1214;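 active = activation factor of 2 or more at 20 µM, relative to plate controls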
* marks the source's active call; other numbers are inactive results; ! = not active in a repeat. Hits are enriched below; roughly 1.1% of the tested compounds scored in any of these assays.

Results for CCOc1ccc(OCCCC(=O)O)cc1 ?
Rad51 HR inh: 6; PMI act hi M6P: 1.1; Calpain2 inh: -33; Efa HMGR inh: 1; PMI activator: 1.1

How did Cc1ccc(P(=Nc2ccccc2)(N2CCOCC2)N2CCOCC2)o1 do in these assays?
Rad51 HR inh: 3; PMI act hi M6P: 1; Calpain2 inh: 8; Efa HMGR inh: -3; PMI activator: 0.8

What do the screens show for `COc1ccccc1C(=O)C1Nc2ccccc2-c2nnc(SC)nc2O1` (stereo not given)?
Rad51 HR inh: 0; PMI act hi M6P: 2.5*; Calpain2 inh: -10; Efa HMGR inh: -2; PMI activator: 1.7

Results for COc1ccc(NC(=O)c2cc(-c3cccnc3)nc3c(C)c(C)ccc23)c(OC)c1 ?
Rad51 HR inh: -7; PMI act hi M6P: 1; Calpain2 inh: -67; Efa HMGR inh: -2; PMI activator: 0.9

How did CC(C)(CO)CNC(=O)CCc1nnc(C2(c3ccc(Cl)cc3)CCC2)o1 do in these assays?
Rad51 HR inh: 7; PMI act hi M6P: 0.9; Calpain2 inh: 24; Efa HMGR inh: -2; PMI activator: 1

How did O=C(Nc1ccccc1Cl)c1cccc(NS(=O)(=O)c2ccccc2)c1 do in these assays?
Rad51 HR inh: -1; PMI act hi M6P: 1; Calpain2 inh: -4; Efa HMGR inh: 2; PMI activator: 1

Results for O=C(CCCCCN1C(=O)c2ccccc2C1=O)Nc1ccc(S(=O)(=O)N2CCCCC2)cc1 ?
Rad51 HR inh: -9; PMI act hi M6P: 0.9; Calpain2 inh: 53*; Efa HMGR inh: -5; PMI activator: 0.9

How did CCOC(=O)N1CCN(C(=O)CSCC(=O)N=c2sc3ccccc3n2C)CC1 do in these assays?
Rad51 HR inh: 105*; PMI act hi M6P: 0.9; Calpain2 inh: 4; Efa HMGR inh: 2; PMI activator: 0.9

What do the screens show for `O=C(NNc1cc(Br)c(O)c(Br)c1)c1ccccc1`?
PMI act hi M6P: 2*; Calpain2 inh: 13; Efa HMGR inh: 4; PMI activator: 1.6

What do the screens show for `COc1cccc(NC(=O)CN(C)CC(=O)Nc2ccc(Cl)cc2[N+](=O)[O-])c1`?
Rad51 HR inh: 6; PMI act hi M6P: 0.9; Calpain2 inh: 55*; Efa HMGR inh: -6; PMI activator: 0.9

How did Oc1ccc(C2=Nn3c(nnc3-c3ccco3)SC2)cc1O do in these assays?
PMI act hi M6P: 0.4; Calpain2 inh: 1; Efa HMGR inh: 12*; PMI activator: 0.4

What do the screens show for `S=C(Nc1ccccc1Oc1ccccc1)Nc1cccc(Cl)c1Cl`?
Rad51 HR inh: -7; PMI act hi M6P: 1; Calpain2 inh: 55*; Efa HMGR inh: -4; PMI activator: 0.9

How did O=[N+]([O-])c1ccc(Oc2cccc(C(F)(F)F)c2)nc1 do in these assays?
Rad51 HR inh: 13; Calpain2 inh: -19

What do the screens show for `O=[N+]([O-])C(/C=C(\Cl)[N+](=O)[O-])=C1N(Cc2ccc(Cl)nc2)CCN1Cc1ccc(Cl)nc1`?
Rad51 HR inh: 2; PMI act hi M6P: 0.8; Calpain2 inh: 10; Efa HMGR inh: 13*; PMI activator: 0.8

How did CCN(CC)C(=O)c1ccc2nc(-c3ccccc3)c(-c3ccccc3)nc2c1 do in these assays?
Rad51 HR inh: 10; PMI act hi M6P: 0.9; Calpain2 inh: -246; Efa HMGR inh: -2; PMI activator: 0.9

How did O=S(=O)(Nc1ccc(-c2csc(-c3ccccc3)n2)cc1)c1ccc(F)cc1 do in these assays?
Rad51 HR inh: -1; PMI act hi M6P: 0.7; Calpain2 inh: 55*; Efa HMGR inh: -3; PMI activator: 0.8

Results for COc1ccccc1CNN ?
PMI act hi M6P: 2.2*; Calpain2 inh: 4; Efa HMGR inh: 5; PMI activator: 1.6

What do the screens show for `COc1ccc(C(=O)/C=C/c2ccc(OC)c(Cn3nnc4ccccc43)c2)cc1`?
Rad51 HR inh: 2; PMI act hi M6P: 0.9; Calpain2 inh: 9; Efa HMGR inh: -2; PMI activator: 0.8

Results for CCOc1c(CNCCNC(=O)c2nonc2N)cccc1OC ?
Rad51 HR inh: -7; PMI act hi M6P: 1.1; Calpain2 inh: -11; PMI activator: 1.1

How did O=c1[nH]ncc2c3ccccc3n(Cc3cccc(Cl)c3)c12 do in these assays?
Rad51 HR inh: -396; PMI act hi M6P: 0.9; Calpain2 inh: 5; Efa HMGR inh: 16*; PMI activator: 1.1

Results for O=C(NCC1CCCN(C(=O)c2cscn2)C1)c1ccccc1Cl (stereo not given) ?
Rad51 HR inh: 10; PMI act hi M6P: 1; Calpain2 inh: -32; Efa HMGR inh: 10*; PMI activator: 1

Results for C=CCNC(=S)N/N=C/c1ccc(C(C)(C)C)cc1 ?
Rad51 HR inh: -4; PMI act hi M6P: 0.9; Calpain2 inh: 64*; Efa HMGR inh: -3; PMI activator: 0.9

What do the screens show for `CC(=O)c1cccc(NC(=O)Nc2ccc(C(=O)N3CCCC3)cc2)c1`?
Rad51 HR inh: 7; PMI act hi M6P: 0.9; Calpain2 inh: -39; Efa HMGR inh: -1; PMI activator: 0.8

How did N=C1C(c2nc3ccccc3[nH]2)=C(O)CN1NC(=O)COc1cccc(F)c1 do in these assays?
Rad51 HR inh: 17; PMI act hi M6P: 1; Calpain2 inh: -5; Efa HMGR inh: -1; PMI activator: 1.1

How did O=C(COC(=O)c1c2c(nc3ccccc13)CCN(Cc1ccccc1)C2)Nc1c(F)cccc1F do in these assays?
Rad51 HR inh: -4; PMI act hi M6P: 2*; Calpain2 inh: -3; Efa HMGR inh: -6; PMI activator: 1.3

How did COc1ccc2cc(C3NC(=O)c4ccccc4N3)c(Cl)nc2c1 (stereo not given) do in these assays?
Rad51 HR inh: -243; PMI act hi M6P: 0.9; Calpain2 inh: 21; Efa HMGR inh: 19*; PMI activator: 1.1

What do the screens show for `O=C(O)c1cccc(NC(=S)N/N=C/c2ccccc2OCc2ccc(Br)cc2)c1`?
Rad51 HR inh: -32; PMI act hi M6P: 1.1; Calpain2 inh: -6; Efa HMGR inh: -6; PMI activator: 1

What do the screens show for `CC(/C=N\Nc1nnc2c(n1)[nH]c1c(C)cccc12)=C\c1ccco1`?
Rad51 HR inh: -6; PMI act hi M6P: 0.9; Calpain2 inh: 35; Efa HMGR inh: 13*; PMI activator: 1

What do the screens show for `O=C(NCCc1c[nH]c2ccccc12)C(=O)NCC1OCCCN1S(=O)(=O)c1cc(F)ccc1F` (stereo not given)?
Rad51 HR inh: 2; PMI act hi M6P: 0.9; Calpain2 inh: -22; Efa HMGR inh: -3; PMI activator: 0.8

What do the screens show for `CCCc1nc2ccccc2c(C(=O)OC(C)C(=O)NCc2ccc3c(c2)OCO3)c1CC` (stereo not given)?
Rad51 HR inh: 3; PMI act hi M6P: 0.9; Calpain2 inh: 19; Efa HMGR inh: -5; PMI activator: 0.9

How did Cc1ccccc1OCCCC(=O)Nc1nccs1 do in these assays?
Rad51 HR inh: 0; PMI act hi M6P: 1; Calpain2 inh: -27; Efa HMGR inh: 3; PMI activator: 0.9

What do the screens show for `COCCNC(=O)CCc1nnc(C2(c3ccc(Cl)cc3)CCC2)o1`?
Rad51 HR inh: -39; PMI act hi M6P: 0.9; Calpain2 inh: -5; Efa HMGR inh: 13*; PMI activator: 0.9
